The IC50 is the concentration at which inhibition is half-maximal. A high value points to a need for much substance.

Each structure is given as a SMILES string. Active and inactive are the calls of the source. The calls are words filed in the database; no cut-off is given here.

Drawing on ChEMBL document CHEMBL2176948 (J Med Chem, 2012), this text covers IC50, Activity and Stability for twelve compounds.

For data set [1], the system named is HeLa. As to the kind of experiment: Cytotoxicity against human HeLa cells after 96 hrs by MTT assay. The class given is functional, cell-based. In a few lines:
(§1)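 Parental HeLa cells and a transfected class III β-tubulin-overexpressing variant were seeded at 1 × 10⁴ cells/mL and held overnight at 37 °C, 5% CO₂. Compounds in DMSO were diluted in complete medium over a broad range (final DMSO ≤0.1%) and exposed for 96 h. Read-out was MTT. IC50 is the mean ± standard error of at least four independent assays.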
A general note: Formazan colour is commonly taken as a measure of viable cells.

The test system of data set [2] is HeLa. In words: Cytotoxicity against human HeLa cells expressing class 3 tubulin after 96 hrs by MTT assay. The format is functional, cell-based. The gist of the method:
as §1

Data set [3] deals with DLD-1. As to the kind of experiment: Induction of ABCG2 mRNA expression in human DLD1 cells at 1/10 IC50 to IC50 after 96 hrs by RT-PCR analysis. The class given is functional, cell-based. The gist of the method: (§2)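 HT29 and DLD-1 cells were seeded at 5 × 10⁵ cells/dish, incubated overnight, then treated for 96 h. Total RNA was isolated, and ABCB1 and ABCG2 mRNA were measured by quantitative RT-PCR. Fold induction is target/PPIA signal relative to the control ratio, from three independent PCR analyses. Statistics: paired two-tailed t test with two-way ANOVA and Bonferroni correction.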

Data set [4] concerns DLD-1. As to the kind of experiment: Induction of ABCB1 mRNA expression in human DLD1 cells at 1/10 IC50 to IC50 after 96 hrs by RT-PCR analysis. The format is functional, cell-based. In a few lines: as §2
Data set [5] has as its system HT-29. In words: Induction of ABCG2 mRNA expression in human HT-29 cells at 1/10 IC50 to IC50 after 96 hrs by RT-PCR analysis. The class given is functional, cell-based. In a few lines: as §2
The test system of data set [6] is HT-29. As to the kind of experiment: Induction of ABCB1 mRNA expression in human HT-29 cells at 1/10 IC50 to IC50 after 96 hrs by RT-PCR analysis. The class given is functional, cell-based. In a few lines: as §2
Data set [7] can be described thus: Cytotoxicity against human A2780AD cells expressing p-gp after 96 hrs by MTT assay. The format is functional, cell-based. The settings on record: A2780 ADR. In a few lines: (§3)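 Cells were seeded at 1 × 10⁴ cells/mL in 96-well format and incubated overnight at 37 °C in 5% CO₂. Medium was replaced with serial compound dilutions from DMSO stocks in complete medium (final DMSO ≤0.1%). Chemosensitivity was read by MTT after 96 h.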

The subject of data set [8] is HT-29. In words: Cell cycle arrest in human HT-29 cells assessed as accumulation at G2/M phase at 40 nM after 48 hrs by FACS analysis. The class given is functional. Background: Flow cytometry measures light scatter and fluorescence of single cells or particles in a stream.
The subject of data set [9] is HT-29. As to the kind of experiment: Cell cycle arrest in human HT-29 cells assessed as accumulation at G2/M phase at 40 nM after 24 hrs by FACS analysis. The format is functional.
Data set [10] concerns HT-29. In words: Cytotoxicity against human HT-29 cells after 96 hrs by MTT assay. The class given is functional, cell-based. The settings on record: HT-29, 96 h. In a few lines: (§4)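 Cells were grown in RPMI 1640 with 1 mM sodium pyruvate, 2 mM L-glutamine and 10% FBS. They were seeded at 1 × 10⁴ cells/mL and left overnight at 37 °C in 5% CO₂. Medium was then replaced with a broad concentration range of compound diluted from DMSO (final DMSO ≤0.1%). After 96 h exposure, growth was read by MTT.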

Data set [11] concerns MDA-MB-231. As to the kind of experiment: Cytotoxicity against human MDA-MB-231 cells after 96 hrs by MTT assay. The class given is functional, cell-based. The conditions noted are these: MDA-MB-231, 96 h. The gist of the method:
as §4

Data set [12] deals with DLD-1. In words: Cytotoxicity against human DLD1 cells after 96 hrs by MTT assay. The format is functional, cell-based. The conditions noted are these: DLD-1, 96 h. The gist of the method: as §4
For data set [13], the system named is A2780 (human ovarian carcinoma). As to the kind of experiment: Cytotoxicity against human A2780 cells after 96 hrs by MTT assay. The settings on record: A2780, 96 h.
The subject of data set [14] is A549. As to the kind of experiment: Cytotoxicity against human A549 cells after 96 hrs by MTT assay in presence of fumitremorgin-C. The format is functional, cell-based. In a few lines: as §3
Data set [15] has as its system Liver. In words: Metabolic stability of the compound in mouse liver homogenates at 100 uM after 2 hrs. The class given is ADME, tissue-based. The conditions noted are these: tissue homogenate.
For data set [16], the system named is HT-29. In words: Induction of microtubule disruption in human HT-29 cells assessed as change […] cell morphology and cytoskeletal organization after 24 hrs by immunostaining. The class given is cell-based. The gist of the method: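 HT29 cells on glass coverslips were allowed to adhere for 24 h, then exposed to 5, 50 and 500 nM for 24 h. Cells were fixed in methanol at −20 °C for 30 min and stained with mouse anti-α-tubulin (1:500, 30 min, rt), then TRITC anti-mouse IgG (1:50, 30 min). Images were taken by confocal microscopy and compared with untreated cells.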

The test system of data set [17] is A2780 ADR. In words: Effect on ABCB1 level in human A2780AD cells expressing p-gp. The class given is functional, cell-based.

`COc1cc2c(c(OC)c1OC)-c1ccc(OC)c(=O)cc1[C@@H](NC(C)=O)CC2` [COLCHICINE]: the IC50 in data set [1] came to 8.2 nM; in [2], 9.7 nM; in data set [7] it was 16.8 nM; in data set [10], 69.2 nM; in data set [11], 37 nM; in [12] it was 15.6 nM. For the same compound, the IC50 in data set [13] turned out to be 6.7 nM. Besides, the result in [3] and in data set [4] was inactive. For the same compound, the outcome in data set [5], in data set [6], in [8] and in [9] was Active.
In the case of `COc1ccc(CN[C@H]2CCc3cc(OC)c(OC)c(OC)c3-c3ccc(OC)c(=O)cc32)cc1`, the IC50 in [10] was determined as 51 nM; in data set [11], 93 nM; in [12], 15.7 nM.
With `CC(=O)O[C@H]1C(=O)[C@@]2(C)[C@H]([C@H](OC(=O)c3ccccc3)[C@]3(O)C[C@H](OC(=O)[C@H](O)[C@@H](NC(=O)c4ccccc4)c4ccccc4)C(C)=C1C3(C)C)[C@]1(OC(C)=O)CO[C@@H]1C[C@@H]2O` [PACLITAXEL], the results for the IC50 in [7] and in data set [13] were over 1000 nM and 1.1 nM, respectively.
In data set [12], `COc1cc2c(c(OC)c1OC)-c1ccc(OC)c(=O)cc1[C@@H](NCc1ccc(I)cc1)CC2` returned an IC50 of 35.9 nM.
As for `COc1cc2c(c(OC)c1OC)-c1ccc(OC)c(=O)cc1[C@@H](NCc1cc(F)cc(F)c1)CC2`, the IC50 in [10] was 52 nM; in data set [11], 523 nM; in data set [12], 35.2 nM.
In the same order, the values of `COc1cc2c(c(OC)c1OC)-c1ccc(OC)c(=O)cc1[C@@H](NCc1cc(F)c(F)c(F)c1)CC2` are 64.5 nM, 92.2 nM and 36.2 nM.
In the same order, the values of `COc1cc2c(c(OC)c1OC)-c1ccc(OC)c(=O)cc1[C@@H](NCc1cccc(F)c1)CC2` are 63.4 nM, 89.1 nM and 51.6 nM.
For `COc1cc2c(c(OC)c1OC)-c1ccc(OC)c(=O)cc1[C@@H](NCc1ccc(F)c(F)c1)CC2`, the half-inhibitory concentration (IC50) in [1] was 25.3 nM; in [2], 14.1 nM; in data set [7], 17.2 nM; in data set [10], 4.3 nM; in data set [11] it was 16 nM; in data set [12], 1.61 nM. Further, half-maximal inhibition in data set [13] (IC50) required 18.8 nM. Also, the result in data set [14], in data set [5] and in data set [6] was Active. In addition, the result in [3], in [4] and in data set [17] was inactive. Also, the Stability entry in data set [15] is given as “Stable”. Further, the Activity result in data set [16] was “Dose-dependent effect”; in [8] it was 91.2%; in [9] it was 92.5%.
On to `COc1cc2c(c(OC)c1OC)-c1ccc(OC)c(=O)cc1[C@@H](NCc1cccc(F)c1F)CC2`, for which the IC50 was 7.43 nM in [10], 86 nM in [11] and 4.67 nM in [12].
For the compound `COc1cc2c(c(OC)c1OC)-c1ccc(OC)c(=O)cc1[C@@H](NCc1ccc(F)cc1)CC2`, the IC50 in [12] stood at 11.4 nM.
Same read-out and setting: for `COc1cc2c(c(OC)c1OC)-c1ccc(OC)c(=O)cc1[C@@H](NCc1ccc(Cl)cc1)CC2` the value was 32.6 nM.
Same read-out and setting: as for `COc1cc2c(c(OC)c1OC)-c1ccc(OC)c(=O)cc1[C@@H](NCc1ccc(Br)cc1)CC2`, the figure is 31.2 nM.
